Test results taken from ChEMBL document CHEMBL2010740, “Synthesis and evaluation of 2-amido-3-carboxamide thiophene CB₂ receptor agonists for pain management” (Bioorg Med Chem Lett, 2012).
The source made the active and inactive calls.

Assays:
Rattus norvegicus [1] = experiment: Analgesic activity in rat spinal nerve ligation model of neuropathic pain assessed as […] at 10 umol/kg, ip administered 2 weeks post-surgery measured after 30 mins; type: functional; parameters: scale not given: the % may be the effect or the level left
In short: (§1)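 Rat spinal nerve ligation (Chung) neuropathic pain model. Dosing was intraperitoneal, two weeks after surgery and 30 min before testing. Read-out was mechanical allodynia (paw withdrawal threshold), given as a dose–response.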

[2] = Plasma protein binding in human; type: ADME, cell-free; details: read-out: PPB (converted)
Cannabinoid receptor 2 [3] = biological target: Cannabinoid receptor 2 (Homo sapiens, UniProt P34972); experiment: Agonist activity at human recombinant CB2 receptor expressed in HEK293 cells assessed as inhibition of forskolin-induced cAMP production after 20 mins by ELISA; type: functional, cell-based
In short: (§2)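 cAMP assay in HEK 293 cells stably expressing the relevant CB receptor, with a fixed concentration of forskolin. cAMP was quantified by ELISA. Activation is given as percent of the CP-55,940 control response.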

[4] = Half life in rat at 3 umol/kg, iv; type: ADME, organism-based; details: in vivo
[5] = Oral bioavailability in rat at 10 umol/kg, ip; type: ADME, organism-based; details: in vivo, intraperitoneal
[6] = Oral bioavailability in rat at 10 umol/kg; type: ADME, organism-based; details: in vivo
Rattus norvegicus [7] = experiment: Analgesic activity in rat complete Freund's adjuvant model of chronic inflammatory pain assessed as latency in paw withdrawal at 100 umol/kg, po administered 48 hrs after CFA-challenge measured after 60 mins; type: functional
Rattus norvegicus [8] = experiment: Neurotoxicity in rat assessed as decrease in spontaneous locomotory activity at 10 umol/kg, ip after 30 mins; type: toxicity, organism-based; parameters: scale not given: the % may be the effect or the level left; details: in vivo, 0.5 h
In short: (§3)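 Spontaneous horizontal locomotor activity in rats. Compound was given intraperitoneally 30 min before testing.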

Cannabinoid receptor 2 [9] = biological target: T1, Cannabinoid receptor 2 (Rattus norvegicus, UniProt Q9QZN9); experiment: Agonist activity at rat recombinant CB2 receptor expressed in HEK293 cells assessed as inhibition of forskolin-induced cAMP production after 20 mins by ELISA; type: functional, cell-based; in short: as §2
T1 sequence (Q9QZN9 whole entry): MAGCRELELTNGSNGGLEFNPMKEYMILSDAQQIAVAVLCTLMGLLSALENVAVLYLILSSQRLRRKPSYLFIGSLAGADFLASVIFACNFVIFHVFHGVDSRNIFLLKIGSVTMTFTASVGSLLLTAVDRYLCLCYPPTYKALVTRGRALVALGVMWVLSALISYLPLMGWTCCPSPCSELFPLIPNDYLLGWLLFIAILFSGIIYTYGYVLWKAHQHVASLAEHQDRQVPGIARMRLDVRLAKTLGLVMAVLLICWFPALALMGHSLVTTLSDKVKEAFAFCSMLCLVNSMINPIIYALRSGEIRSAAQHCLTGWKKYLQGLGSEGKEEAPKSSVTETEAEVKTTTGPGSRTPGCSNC

Rattus norvegicus [10] = experiment: Analgesic activity in rat complete Freund's adjuvant model of chronic inflammatory pain assessed as reduction in thermal hyperalgesia at 10 umol/kg, ip co-administered with CB2 antagonist SR144528; type: functional; parameters: scale not given: the % may be the effect or the level left
In short: (§4)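 Rat CFA inflammatory pain model. Read-out was thermal hyperalgesia in the CFA-injected right paw, with the left paw as control. Test compound and the CB₂ antagonist SR-144528 (10 µmol/kg ip) were given alone and combined, with vehicle controls.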

[11] = Half life in rat at 10 umol/kg, ip; type: ADME, organism-based; details: in vivo
Rattus norvegicus [12] = experiment: Analgesic activity in rat complete Freund's adjuvant model of chronic inflammatory pain assessed as reduction in thermal hyperalgesia at 10 umol/kg, ip administered 48 hrs after CFA-challenge measured after 60 mins; type: functional; parameters: scale not given: the % may be the effect or the level left
Rattus norvegicus [13] = experiment: Analgesic activity in rat spinal nerve ligation model of neuropathic pain assessed as […] at 3 umol/kg, ip administered 2 weeks post-surgery measured after 30 mins; type: functional; parameters: scale not given: the % may be the effect or the level left; in short: as §1
Cannabinoid receptor 1 [14] = biological target: Cannabinoid receptor 1 (Rattus norvegicus, UniProt P20272); experiment: Agonist activity at rat recombinant CB1 receptor expressed in HEK293 cells assessed as inhibition of forskolin-induced cAMP production after 20 mins by ELISA; type: functional, cell-based; in short: as §2
[15] = Volume of distribution during terminal phase in rat at 3 umol/kg, iv; type: ADME, organism-based; details: in vivo, read-out: Vbeta
[16] = Tmax in rat at 10 umol/kg, po; type: ADME, organism-based; details: in vivo
Rattus norvegicus [17] = experiment: Analgesic activity in rat complete Freund's adjuvant model of chronic inflammatory pain assessed as reduction in thermal hyperalgesia at 3 umol/kg, ip administered 48 hrs after CFA-challenge measured after 60 mins; type: functional, organism-based
Rattus norvegicus [18] = experiment: Analgesic activity in rat complete Freund's adjuvant model of chronic inflammatory pain assessed as reduction in thermal hyperalgesia at 10 umol/kg, ip; type: functional; parameters: scale not given: the % may be the effect or the level left; in short: as §4
[19] = AUC in rat at 10 umol/kg, po; type: ADME, organism-based; details: plasma
Rattus norvegicus [20] = experiment: Analgesic activity in rat chronic constriction injury model of neuropathic pain assessed as reduction in mechanical allodynia at 30 umol/kg, ip administered 2 weeks post-surgery measured after 30 mins; type: functional; parameters: scale not given: the % may be the effect or the level left
Cannabinoid receptor 2 [21] = biological target: T1, Cannabinoid receptor 2; experiment: Displacement of [3H]CP-55940 from rat recombinant CB2 receptor expressed in HEK293 cells after 90 mins; type: cell-based
In short: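 Competitive binding: [³H]CP-55,940 displaced from membranes of HEK 293 cells stably transfected with human or rat CB₂, or CHO cells stably transfected with human or rat CB₁. Reported as pKi. Determinations >2 (duplicate of duplicate).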

Rattus norvegicus [22] = experiment: Analgesic activity in ip dosed rat incision model of post-operative pain assessed as reduction in paw withdrawal latency administered 90 mins post-surgical incision measured after 30 mins; type: functional, organism-based
Rattus norvegicus [23] = experiment: Neurotoxicity in ip dosed rat assessed as decrease in spontaneous locomotory activity after 30 mins; type: toxicity, organism-based; details: in vivo, 0.5 h; in short: as §3
Rattus norvegicus [24] = experiment: Analgesic activity in rat incision model of post-operative pain assessed as reduction in paw withdrawal latency at 10 umol/kg, ip administered 90 mins post-surgical incision measured after 30 mins; type: functional; parameters: scale not given: the % may be the effect or the level left
Rattus norvegicus [25] = experiment: Analgesic activity in rat complete Freund's adjuvant model of chronic inflammatory pain assessed as latency in paw withdrawal at 30 umol/kg, po administered 48 hrs after CFA-challenge measured after 60 mins; type: functional
Cannabinoid receptor 1 [26] = biological target: Cannabinoid receptor 1 (Homo sapiens, UniProt P21554); experiment: Agonist activity at human recombinant CB1 receptor expressed in HEK293 cells assessed as inhibition of forskolin-induced cAMP production after 20 mins by ELISA; type: functional, cell-based; in short: as §2
Sequence of Cannabinoid receptor 1 (Homo sapiens, UniProt P21554) (P21554 whole entry): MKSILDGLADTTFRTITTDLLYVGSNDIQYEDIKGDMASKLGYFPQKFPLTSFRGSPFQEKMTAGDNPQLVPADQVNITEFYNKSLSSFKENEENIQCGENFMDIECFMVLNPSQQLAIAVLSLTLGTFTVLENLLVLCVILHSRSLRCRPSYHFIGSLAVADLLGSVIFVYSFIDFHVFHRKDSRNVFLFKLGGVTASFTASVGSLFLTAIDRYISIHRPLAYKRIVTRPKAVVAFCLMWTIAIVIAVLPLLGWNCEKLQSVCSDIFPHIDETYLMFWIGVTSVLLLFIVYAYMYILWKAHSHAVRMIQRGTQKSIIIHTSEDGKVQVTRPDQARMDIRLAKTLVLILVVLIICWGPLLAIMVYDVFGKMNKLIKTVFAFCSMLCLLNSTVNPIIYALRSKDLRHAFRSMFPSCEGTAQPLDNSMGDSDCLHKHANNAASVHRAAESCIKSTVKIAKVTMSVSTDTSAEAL

Sequence of Cannabinoid receptor 2 (Homo sapiens, UniProt P34972) (P34972 whole entry): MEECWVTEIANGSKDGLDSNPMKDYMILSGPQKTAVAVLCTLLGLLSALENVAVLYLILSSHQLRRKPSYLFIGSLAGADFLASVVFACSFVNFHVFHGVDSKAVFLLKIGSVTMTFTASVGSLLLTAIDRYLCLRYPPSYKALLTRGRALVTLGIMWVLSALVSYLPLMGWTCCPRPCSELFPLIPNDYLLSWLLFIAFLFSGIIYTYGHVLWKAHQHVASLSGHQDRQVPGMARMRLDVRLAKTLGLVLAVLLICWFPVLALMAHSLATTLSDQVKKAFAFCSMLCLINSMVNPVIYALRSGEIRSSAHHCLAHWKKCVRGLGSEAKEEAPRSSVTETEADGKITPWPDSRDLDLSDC
Sequence of Cannabinoid receptor 1 (Rattus norvegicus, UniProt P20272) (P20272 whole entry): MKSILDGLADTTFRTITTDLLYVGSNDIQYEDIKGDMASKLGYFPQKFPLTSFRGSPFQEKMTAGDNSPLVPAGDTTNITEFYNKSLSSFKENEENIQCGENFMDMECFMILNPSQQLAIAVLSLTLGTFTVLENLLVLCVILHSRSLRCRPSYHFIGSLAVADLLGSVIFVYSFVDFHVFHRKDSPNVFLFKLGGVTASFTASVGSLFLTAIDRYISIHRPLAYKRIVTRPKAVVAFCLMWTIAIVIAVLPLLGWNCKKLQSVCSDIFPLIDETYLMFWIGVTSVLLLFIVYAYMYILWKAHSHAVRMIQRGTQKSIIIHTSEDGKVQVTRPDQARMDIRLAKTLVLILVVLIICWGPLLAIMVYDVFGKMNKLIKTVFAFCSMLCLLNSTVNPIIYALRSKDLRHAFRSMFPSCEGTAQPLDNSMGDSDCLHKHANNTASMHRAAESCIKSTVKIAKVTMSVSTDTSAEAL

For `CCCNC(=O)c1c(NC(=O)C23CC4CC(CC2C4)C3)sc2c1CCOC2`, the Activity (Rattus norvegicus [1]) was 29%, the fraction unbound [2] was 0.02 and the IC50 (Cannabinoid receptor 2 [3]) was 1.95 nM. The half-life [4] was 1.5 h, the bioavailability [5] was 96% and the bioavailability [6] was 11%. It also gave an Activity (Rattus norvegicus [7]) of 58%, an Activity (Rattus norvegicus [8]) of 18% and an IC50 (Cannabinoid receptor 2 [9]) of 9.33 nM. It also gave an Activity (Rattus norvegicus [10]) of 24%, a half-life [11] of 6.7 h and an Activity (Rattus norvegicus [12]) of 74%. For the same molecule, the Activity (Rattus norvegicus [13]) was 8%, the IC50 (Cannabinoid receptor 1 [14]) was 1410 nM and the Vd [15] was 8.7 L/kg. For the same molecule, the Tmax [16] was 1.2 h, the Activity (Rattus norvegicus [17]) was “Active” and the Activity (Rattus norvegicus [18]) was 91%. It also gave an AUC [19] of 123 ng·h/mL, an Activity (Rattus norvegicus [20]) of 74% and a Ki (Cannabinoid receptor 2 [21]) of 33.9 nM. The Activity (Rattus norvegicus [22]) was “Dose-dependent effect”, the Activity (Rattus norvegicus [23]) was “Dose-dependent effect” and the Activity (Rattus norvegicus [24]) was 45%. The Activity (Rattus norvegicus [25]) was 24% and the IC50 (Cannabinoid receptor 1 [26]) was 3470 nM.
